Test results: ChEMBL document CHEMBL1255376, “Comparative surveillance study of telavancin activity against recently collected gram-positive clinical isolates from across the United States” (2008)
≈ marks a conversion by molar mass, not a printed value.

Legend:
Type in all cases: functional
Staphylococcus aureus [1] = experiment: Antibacterial activity against methicillin-susceptible Staphylococcus aureus clinical isolate by broth microdilution method
How it was run: (§1)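 MICs by CLSI broth microdilution in frozen trays pre-loaded with serial dilutions of each agent. Quality-control strains run in parallel: E. faecalis ATCC 29212 and ATCC 51299, S. aureus ATCC 29213, S. pneumoniae ATCC 49619. Comparator susceptibility categories follow CLSI breakpoints. Methicillin resistance in staphylococci assigned from the oxacillin MIC.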

Staphylococcus aureus [2] = experiment: Antibacterial activity against methicillin-resistant Staphylococcus aureus clinical isolate by broth microdilution method; how it was run: as §1
Staphylococcus capitis [3] = experiment: Antibacterial activity against methicillin-susceptible coagulase-negative Staphylococcus capitis clinical isolate by broth microdilution method; how it was run: as §1
Staphylococcus cohnii [4] = experiment: Antibacterial activity against methicillin-susceptible coagulase-negative Staphylococcus cohnii clinical isolate by broth microdilution method; how it was run: as §1
[5] = tested on: Staphylococcus epidermidis; experiment: Antibacterial activity against methicillin-susceptible coagulase-negative Staphylococcus epidermidis clinical isolate by broth microdilution method; how it was run: as §1
[6] = tested on: Staphylococcus haemolyticus; experiment: Antibacterial activity against methicillin-susceptible coagulase-negative Staphylococcus haemolyticus clinical isolate by broth microdilution method; how it was run: as §1
Staphylococcus hominis [7] = experiment: Antibacterial activity against methicillin-susceptible coagulase-negative Staphylococcus hominis clinical isolate by broth microdilution method; how it was run: as §1
[8] = tested on: Staphylococcus saprophyticus; experiment: Antibacterial activity against methicillin-susceptible coagulase-negative Staphylococcus saprophyticus clinical isolate by broth microdilution method; how it was run: as §1
Mammaliicoccus sciuri [9] = experiment: Antibacterial activity against methicillin-susceptible coagulase-negative Staphylococcus sciuri clinical isolate by broth microdilution method; how it was run: as §1
Staphylococcus simulans [10] = experiment: Antibacterial activity against methicillin-susceptible coagulase-negative Staphylococcus simulans clinical isolate by broth microdilution method; how it was run: as §1
Staphylococcus warneri [11] = experiment: Antibacterial activity against methicillin-susceptible coagulase-negative Staphylococcus warneri clinical isolate by broth microdilution method; how it was run: as §1
Staphylococcus xylosus [12] = experiment: Antibacterial activity against methicillin-susceptible coagulase-negative Staphylococcus xylosus clinical isolate by broth microdilution method; how it was run: as §1
Staphylococcus [13] = experiment: Antibacterial activity against methicillin-susceptible coagulase-negative unspeciated Staphylococcus clinical isolate by broth microdilution method; how it was run: as §1
Staphylococcus capitis [14] = experiment: Antibacterial activity against methicillin-resistant coagulase-negative Staphylococcus capitis clinical isolate by broth microdilution method; how it was run: as §1
Staphylococcus cohnii [15] = experiment: Antibacterial activity against methicillin-resistant coagulase-negative Staphylococcus cohnii clinical isolate by broth microdilution method; how it was run: as §1
[16] = tested on: Staphylococcus epidermidis; experiment: Antibacterial activity against methicillin-resistant coagulase-negative Staphylococcus epidermidis clinical isolate by broth microdilution method; how it was run: as §1
[17] = tested on: Staphylococcus haemolyticus; experiment: Antibacterial activity against methicillin-resistant coagulase-negative Staphylococcus haemolyticus clinical isolate by broth microdilution method; how it was run: as §1
Staphylococcus hominis [18] = experiment: Antibacterial activity against methicillin-resistant coagulase-negative Staphylococcus hominis clinical isolate by broth microdilution method; how it was run: as §1
[19] = tested on: Staphylococcus saprophyticus; experiment: Antibacterial activity against methicillin-resistant coagulase-negative Staphylococcus saprophyticus clinical isolate by broth microdilution method; how it was run: as §1
Mammaliicoccus sciuri [20] = experiment: Antibacterial activity against methicillin-resistant coagulase-negative Staphylococcus sciuri clinical isolate by broth microdilution method; how it was run: as §1
Staphylococcus simulans [21] = experiment: Antibacterial activity against methicillin-resistant coagulase-negative Staphylococcus simulans clinical isolate by broth microdilution method; how it was run: as §1
Staphylococcus warneri [22] = experiment: Antibacterial activity against methicillin-resistant coagulase-negative Staphylococcus warneri clinical isolate by broth microdilution method; how it was run: as §1
Staphylococcus xylosus [23] = experiment: Antibacterial activity against methicillin-resistant coagulase-negative Staphylococcus xylosus clinical isolate by broth microdilution method; how it was run: as §1
Staphylococcus [24] = experiment: Antibacterial activity against methicillin-resistant coagulase-negative unspeciated Staphylococcus clinical isolate by broth microdilution method; how it was run: as §1
Enterococcus faecalis [25] = experiment: Antibacterial activity against vancomycin-susceptible Enterococcus faecalis clinical isolate by broth microdilution method; how it was run: as §1
Enterococcus faecalis [26] = experiment: Antibacterial activity against vancomycin- and teichoplanin-nonsusceptible Enterococcus faecalis clinical isolate by broth microdilution method; how it was run: as §1
Enterococcus faecium [27] = experiment: Antibacterial activity against vancomycin-susceptible Enterococcus faecium clinical isolate by broth microdilution method
How it was run: (§2)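 MIC by CLSI broth microdilution in frozen microtiter trays holding serial dilutions of each agent, prepared from standard laboratory powders. E. faecalis ATCC 29212 and ATCC 51299, S. aureus ATCC 29213 and S. pneumoniae ATCC 49619 run in parallel as quality-control strains. Comparator susceptibility interpreted with CLSI breakpoints.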

Enterococcus faecium [28] = experiment: Antibacterial activity against vancomycin- and teichoplanin-nonsusceptible Enterococcus faecium clinical isolate by broth microdilution method; how it was run: as §1
Enterococcus faecium [29] = experiment: Antibacterial activity against vancomycin-resistant and teichoplanin-susceptible Enterococcus faecium clinical isolate by broth microdilution method; how it was run: as §1
Streptococcus agalactiae = experiment: Antibacterial activity against Streptococcus agalactiae clinical isolate by broth microdilution method; how it was run: as §2
Streptococcus equinus = experiment: Antibacterial activity against Streptococcus bovis clinical isolate by broth microdilution method; how it was run: as §2
[30] = tested on: Streptococcus constellatus; experiment: Antibacterial activity against Streptococcus constellatus clinical isolate by broth microdilution method; how it was run: as §2
[31] = tested on: Streptococcus intermedius; experiment: Antibacterial activity against Streptococcus intermedius clinical isolate by broth microdilution method; how it was run: as §2
Streptococcus mitis = experiment: Antibacterial activity against Streptococcus mitis clinical isolate by broth microdilution method; how it was run: as §2
Streptococcus oralis = experiment: Antibacterial activity against Streptococcus oralis clinical isolate by broth microdilution method; how it was run: as §2
Streptococcus sanguinis = experiment: Antibacterial activity against Streptococcus sanguinis clinical isolate by broth microdilution method; how it was run: as §2
Streptococcus sp. = experiment: Antibacterial activity against Streptococcus sp. clinical isolate by broth microdilution method
How it was run: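 MIC by CLSI broth microdilution in frozen microtiter trays holding serial dilutions of each agent, prepared from standard laboratory powders. Comparator susceptibility interpreted with CLSI breakpoints.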

Streptococcus pneumoniae [32] = experiment: Antibacterial activity against penicillin susceptible Streptococcus pneumoniae clinical isolate by broth microdilution method; how it was run: as §1
Streptococcus pneumoniae [33] = experiment: Antibacterial activity against penicillin intermediate Streptococcus pneumoniae clinical isolate by broth microdilution method; how it was run: as §1
Streptococcus pneumoniae [34] = experiment: Antibacterial activity against penicillin resistant Streptococcus pneumoniae clinical isolate by broth microdilution method; how it was run: as §1

With `CC(=O)NC[C@H]1CN(c2ccc(N3CCOCC3)c(F)c2)C(=O)O1` [LINEZOLID] the MIC50 (Staphylococcus aureus [1]) was 2 µg/mL (≈ 5.93 µM), the MIC90 (Staphylococcus aureus [1]) was 2 µg/mL (≈ 5.93 µM) and the MIC50 (Staphylococcus aureus [2]) was 2 µg/mL (≈ 5.93 µM). It also gave an MIC90 (Staphylococcus aureus [2]) of 2 µg/mL (≈ 5.93 µM), an MIC50 (Staphylococcus capitis [3]) of 1 µg/mL (≈ 2.96 µM) and an MIC90 (Staphylococcus capitis [3]) of 1 µg/mL (≈ 2.96 µM). For the same molecule, the MIC50 (Staphylococcus cohnii [4]) was 1 µg/mL (≈ 2.96 µM), the MIC90 (Staphylococcus cohnii [4]) was 1 µg/mL (≈ 2.96 µM) and the MIC50 [5] was 1 µg/mL (≈ 2.96 µM). It also gave an MIC90 [5] of 1 µg/mL (≈ 2.96 µM), an MIC50 [6] of 1 µg/mL (≈ 2.96 µM) and an MIC90 [6] of 1 µg/mL (≈ 2.96 µM). For the same molecule, the MIC50 (Staphylococcus hominis [7]) was 1 µg/mL (≈ 2.96 µM), the MIC90 (Staphylococcus hominis [7]) was 1 µg/mL (≈ 2.96 µM) and the MIC50 [8] was 1 µg/mL (≈ 2.96 µM). It also gave an MIC90 [8] of 1 µg/mL (≈ 2.96 µM), an MIC50 (Mammaliicoccus sciuri [9]) of 1 µg/mL (≈ 2.96 µM) and an MIC90 (Mammaliicoccus sciuri [9]) of 1 µg/mL (≈ 2.96 µM). For the same molecule, the MIC50 (Staphylococcus simulans [10]) was 1 µg/mL (≈ 2.96 µM), the MIC90 (Staphylococcus simulans [10]) was 1 µg/mL (≈ 2.96 µM) and the MIC50 (Staphylococcus warneri [11]) was 1 µg/mL (≈ 2.96 µM). For the same molecule, the MIC90 (Staphylococcus warneri [11]) was 1 µg/mL (≈ 2.96 µM), the MIC50 (Staphylococcus xylosus [12]) was 1 µg/mL (≈ 2.96 µM) and the MIC90 (Staphylococcus xylosus [12]) was 1 µg/mL (≈ 2.96 µM). It also gave an MIC50 (Staphylococcus [13]) of 1 µg/mL (≈ 2.96 µM), an MIC90 (Staphylococcus [13]) of 1 µg/mL (≈ 2.96 µM) and an MIC50 (Staphylococcus capitis [14]) of 1 µg/mL (≈ 2.96 µM). For the same molecule, the MIC90 (Staphylococcus capitis [14]) was 1 µg/mL (≈ 2.96 µM), the MIC50 (Staphylococcus cohnii [15]) was 1 µg/mL (≈ 2.96 µM) and the MIC90 (Staphylococcus cohnii [15]) was 1 µg/mL (≈ 2.96 µM). It also gave an MIC50 [16] of 1 µg/mL (≈ 2.96 µM), an MIC90 [16] of 1 µg/mL (≈ 2.96 µM) and an MIC50 [17] of 1 µg/mL (≈ 2.96 µM). The MIC90 [17] was 1 µg/mL (≈ 2.96 µM), the MIC50 (Staphylococcus hominis [18]) was 1 µg/mL (≈ 2.96 µM) and the MIC90 (Staphylococcus hominis [18]) was 1 µg/mL (≈ 2.96 µM). The MIC50 [19] was 1 µg/mL (≈ 2.96 µM), the MIC90 [19] was 1 µg/mL (≈ 2.96 µM) and the MIC50 (Mammaliicoccus sciuri [20]) was 1 µg/mL (≈ 2.96 µM). The MIC90 (Mammaliicoccus sciuri [20]) was 1 µg/mL (≈ 2.96 µM), the MIC50 (Staphylococcus simulans [21]) was 1 µg/mL (≈ 2.96 µM) and the MIC90 (Staphylococcus simulans [21]) was 1 µg/mL (≈ 2.96 µM). The MIC50 (Staphylococcus warneri [22]) was 1 µg/mL (≈ 2.96 µM), the MIC90 (Staphylococcus warneri [22]) was 1 µg/mL (≈ 2.96 µM) and the MIC50 (Staphylococcus xylosus [23]) was 1 µg/mL (≈ 2.96 µM). For the same molecule, the MIC90 (Staphylococcus xylosus [23]) was 1 µg/mL (≈ 2.96 µM), the MIC50 (Staphylococcus [24]) was 1 µg/mL (≈ 2.96 µM) and the MIC90 (Staphylococcus [24]) was 1 µg/mL (≈ 2.96 µM). For the same molecule, the MIC50 (Enterococcus faecalis [25]) was 1 µg/mL (≈ 2.96 µM), the MIC90 (Enterococcus faecalis [25]) was 2 µg/mL (≈ 5.93 µM) and the MIC50 (Enterococcus faecalis [26]) was 1 µg/mL (≈ 2.96 µM). For the same molecule, the MIC90 (Enterococcus faecalis [26]) was 2 µg/mL (≈ 5.93 µM), the MIC50 (Enterococcus faecium [27]) was 2 µg/mL (≈ 5.93 µM) and the MIC90 (Enterococcus faecium [27]) was 2 µg/mL (≈ 5.93 µM). The MIC50 (Enterococcus faecium [28]) was 2 µg/mL (≈ 5.93 µM), the MIC90 (Enterococcus faecium [28]) was 2 µg/mL (≈ 5.93 µM) and the MIC50 (Enterococcus faecium [29]) was 2 µg/mL (≈ 5.93 µM). For the same molecule, the MIC90 (Enterococcus faecium [29]) was 2 µg/mL (≈ 5.93 µM), the MIC50 (Streptococcus agalactiae) was 1 µg/mL (≈ 2.96 µM) and the MIC90 (Streptococcus agalactiae) was 1 µg/mL (≈ 2.96 µM). The MIC50 (Streptococcus equinus) was 1 µg/mL (≈ 2.96 µM), the MIC90 (Streptococcus equinus) was 1 µg/mL (≈ 2.96 µM) and the MIC50 [30] was 1 µg/mL (≈ 2.96 µM). For the same molecule, the MIC90 [30] was 1 µg/mL (≈ 2.96 µM), the MIC50 [31] was 1 µg/mL (≈ 2.96 µM) and the MIC90 [31] was 1 µg/mL (≈ 2.96 µM). The MIC50 (Streptococcus mitis) was 1 µg/mL (≈ 2.96 µM), the MIC90 (Streptococcus mitis) was 1 µg/mL (≈ 2.96 µM) and the MIC50 (Streptococcus oralis) was 1 µg/mL (≈ 2.96 µM). The MIC90 (Streptococcus oralis) was 1 µg/mL (≈ 2.96 µM), the MIC50 (Streptococcus sanguinis) was 1 µg/mL (≈ 2.96 µM) and the MIC90 (Streptococcus sanguinis) was 1 µg/mL (≈ 2.96 µM). The MIC (Streptococcus sp.) was at most 0.12 µg/mL, the MIC50 (Streptococcus pneumoniae [32]) was 1 µg/mL (≈ 2.96 µM) and the MIC90 (Streptococcus pneumoniae [32]) was 1 µg/mL (≈ 2.96 µM). The MIC50 (Streptococcus pneumoniae [33]) was 1 µg/mL (≈ 2.96 µM), the MIC90 (Streptococcus pneumoniae [33]) was 1 µg/mL (≈ 2.96 µM) and the MIC50 (Streptococcus pneumoniae [34]) was 1 µg/mL (≈ 2.96 µM). The MIC90 (Streptococcus pneumoniae [34]) was 1 µg/mL (≈ 2.96 µM).
